This sample holds only a part of the variants without activity.
B1: tRNA (parent)
chain: GUUCCGUUGGCGUAAUGGUAACGCGUCUCCCUCCUAAGGAGAAGACUGCGGGUUCGAGUCCCGUACGGAACG

Variants of: B1
Test: yeast fitness relative to wild type (ratio to wild type); higher = fitter; tRNA-Arg(CCU), competitive growth, 37 C, YPD
Method in brief: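 Variants of the tRNA-Arg(CCU) gene, chemically synthesised with a 3% per-site mutation rate at 69 sites, were placed at the native genomic locus in Saccharomyces cerevisiae. The pooled strains were competed in YPD at 37°C for 24 hours in six parallel replicates. Gene amplicons from the start population and from each end population were read by 100-nucleotide paired-end sequencing. Darwinian fitness relative to wild type came from changes in genotype frequencies; genotypes needed ≥ 100 starting reads, and estimates < 0.5 were set to 0.5.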

Variant	yeast fitness
G17A C31U U35C A57G	0.527
C5G A42C G51C A65G	≤ 0.5
C27U C62G	0.669
G10C C29U C34U G38A G44C	≤ 0.5
G52C A57C	0.526
G38C A70C	0.738
U16A A20G C27U C29A G41C G63A	≤ 0.5
A43U G56C C61A	≤ 0.5
G10A C27G U28G C34U C46G	0.576
A15G C33U G50A	≤ 0.5
C5U U7C A40U U59A A65U G68A	0.649
A14C A20U C31U G38C G67A	0.53
G9C G12C C24U C34U C49G	0.658
U16A C22G G48A	0.994
G23A C30U U35C	≤ 0.5
U2A G12A G17A A20G A21C C29A A69U	≤ 0.5
U2A G23A	0.867
C4G A21C C22A C27G C34U G56A G67C	≤ 0.5
C30U A36G C61G	≤ 0.5
A37G G58C A69C	0.623
C34U G38C C55A	≤ 0.5
C4A U8C G18C C33U	≤ 0.5
A14G G39A	0.751
U26G G48C	0.805

Variant	yeast fitness
U8A C24G A40G C49U G56C	≤ 0.5
G12A A20U C62U A65G	≤ 0.5
U2A G9A A37C A42C G68A	≤ 0.5
G9A C11G U19C C55A	≤ 0.5
U32G G48A A70U	0.553
C4U	0.989
C22G U32C A43G G52A C61G	≤ 0.5
G10A U28A	0.633
A20G G44A	0.962
G10C C11G G50A A65C	≤ 0.5
C24G A36U A42U C49G U53A G58A C60A	≤ 0.5
C5G U7G G23C C31U C49U	≤ 0.5
C60U A69G	0.572
G10A C33U G44C A45G G58A	≤ 0.5
C46A A70U	1.04
C22G C34U	0.696
A20C C31U A40G G52C A65G	0.551
A20C A45U C55U	≤ 0.5
C5G A15C U32C C46U U53G	≤ 0.5
C5U U8C A21G A42U G58A	0.726
U32C U35C A37U G52A C66A	0.719
U28C C31A C34G A45U	≤ 0.5
U7A C34G C66U	≤ 0.5
U7A C30G A57U G58A	≤ 0.5

Variant	yeast fitness
C11A C27A A70G	≤ 0.5
G6C C22U C24G C27U C29A C30U C31G A70C	≤ 0.5
C22U C49G U53A	0.558
G17A C24U	0.778
C27U C46U A57G	0.679
G44A G58C C66U	0.667
G6A U64G	0.795
A14G A65C	0.903
U7C A14U G68A	≤ 0.5
G9A C11A A40U G48C C55U C61G	≤ 0.5
C4G A43C	0.853
G12A G44C G50A	0.608
U7C U26A	0.777
U2A C60U C62A	≤ 0.5
U7C A21G	0.761
C34G A37C C60G A65U	≤ 0.5
C11U G23C C27A A69U	≤ 0.5
U2C A40C G50A C66U	≤ 0.5
C4A C31G C46U	0.677
U8C G48A C55A G58C	≤ 0.5
U16A C24U C30G U35A	0.539
A20U U26A	0.754
C24G C60A	0.576
G9A A57G	0.933

Variant	yeast fitness
G25C A40C G68C	0.645
U3C U8A	0.639
C5U G56A C61A	≤ 0.5
C22A C27G G38C A43C C66U A69G	≤ 0.5
A45C G48A A70U	0.654
C22G C29G C46U G63A A70U	≤ 0.5
A20G G23A A65G	0.574
U26A A36C	≤ 0.5
G12C U16A C24G G58C C61G	≤ 0.5
C29A G44A C49A U59A	≤ 0.5
C4U C49A	0.787
C34G G51A	0.94
C11U G17C U32A C46A	≤ 0.5
U59G	1.01
C11U A45U G58U	0.562
U16C U47C C60U C62A	≤ 0.5
C5A A21C C24A G50C	≤ 0.5
C5G A21G C24U G68A	0.71
C60A U64A	0.561
U8C G10A G67C	0.592
C22G U47A A70C	≤ 0.5
A14G C34G A43C U47C	0.533
G6C A37G A40U A45C	0.702
C4G A15G A20G G23A C34G G67A	≤ 0.5

Variant	yeast fitness
A21G C30A U32G G67A A69C	≤ 0.5
U32A G68C	0.721
C11U A42G	0.917
U3A G23A U32A	≤ 0.5
A21C C34U A36U G38C C49U	≤ 0.5
C31U U47A	0.817
A14G C62U	0.937
U2A A57U A65U	≤ 0.5
G12A A20C A43U U47C C62U A70C	≤ 0.5
G25C G44A A69U	0.622
C11U U32C A45C	0.885
C4G C24G G41C	≤ 0.5
C11G C29G C33U C46A C49G	0.564
A14G U26G A37U A45U G51A A65C	≤ 0.5
G9C C30G A37U U47A	≤ 0.5
U7A U19G A70G	≤ 0.5
U8A C49U A69U	0.537
A20C G25C G38C A43G	≤ 0.5
C11U A20U C22A C66G	≤ 0.5
U19A A36C G51C U59A	≤ 0.5
U32G C33G A70U	0.543
C24A G51A	0.53
A14C A20G A45C A57C	≤ 0.5
U8C A14C G18A C31U	≤ 0.5

Variant	yeast fitness
G58C C61A A65U	≤ 0.5
U2C A42U C62U	0.571
G17A C30G G67C	≤ 0.5
U13C C24U C34G	0.556
U16A G41A A70U	0.666
C4A C5U C22U C34A C49G	≤ 0.5
C33U U54C C61G	≤ 0.5
C24G C34G A43U	≤ 0.5
G12A U13C U16A U19G G23A G58A G68A	≤ 0.5
U54G A70U	0.678
C11U C22U A43C C49U C55G C61U	≤ 0.5
U13C U35A A70G	≤ 0.5
C33G U54C C62A G68C	≤ 0.5
U7A A36G A40G G56C C62A	≤ 0.5
C24G U35G G48C C66U	≤ 0.5
U19C A42G C46A C55G	≤ 0.5
U32C C46U G50A G56C C62A C66U	≤ 0.5
A57U	0.731
U3C A20G A43G	0.744
C11G C34U A42C C66A	≤ 0.5
A37C G38C	0.502
U3G C5A C34A	≤ 0.5
C5U G23C C55A	0.566
C33G A45C G50C	≤ 0.5

Variant	yeast fitness
A15G U35C	0.892
C11G C46G	0.75
U19C U47A A57C	≤ 0.5
U7G A20G C27U C49G G52C A70G	≤ 0.5
C46A U54C	0.888
A36G U54C C61U C66U	≤ 0.5
G6C A42C C49U C66A	≤ 0.5
C30G G51C C61G	≤ 0.5
C27A C31G U54C	0.744
A15C A21G C22U C49U U53C	≤ 0.5
G38C G39C C46U A69U	≤ 0.5
A42U C55G	0.616
C22U U26C	0.667
A20C C27U C66U G67C	≤ 0.5
G12A A15G G39C	≤ 0.5
C5G C46U G50A	0.731
C34U C46G C62U	0.549
U8A G12A A14C C31A G41C C49A G56A	0.563
A14G C27U U47A C62U	0.566
C4G A15C U26G G41C A69U	≤ 0.5
C4U C11U A15G C34U U54C C55U	0.501
G38C C61G C66U A69U	≤ 0.5
C27U A45U G52A	0.63
